Measured values gathered from unrelated publications.
Target: Phosphatidylinositol 4-phosphate 5-kinase type-1 alpha (PIP5K1A, Homo sapiens, UniProt Q99755)

| Compound | test | setting | measurement | result |
| --- | --- | --- | --- | --- |
| Cc1cnc(NC2CCOCC2)nc1-n1cnc(C(=O)NC(CN)c2cc(F)cc(Cl)c2)c1 (centres unmarked) | enzyme activity, inhibitor, radiometric | 1 µM | remaining activity | 100% |
| Cc1ccc(NC(=O)c2ccc(C)c(C(F)(F)F)c2)cc1C#Cc1nn(C2CCC(O)CC2)c2ncnc(N)c12 (centres unmarked) | cell-free assay, inhibitor | 10 µM | remaining signal | 102% |
| Cc1cc(NC(=O)c2cccc3cc(-c4cccc5[nH]nc(N)c45)ccc23)ccc1F | enzyme activity, inhibitor | 0.1 µM | activity vs control | 96% |
| Cc1ccc(C(=O)Nc2ccc(CN3CCN(C)CC3)c(C(F)(F)F)c2)cc1C#Cc1cnc2cccnn12 | enzyme activity, inhibitor | 23.5 nM | remaining activity | 79% |
| COCCOc1nc(-c2ccc(Cl)nc2)nc2c1CN(C(=O)c1ncn3ccccc13)CC2 | cell-free assay, competition with immobilised ligand | 0.1 µM | remaining binding | 100% |
| O=C(CSc1nc2nccnc2c(=O)n1CCc1ccccc1)Nc1nccs1 | enzyme activity, inhibitor | 10 µM | inhibition | -2% |
| Nc1ncnc2occ(-c3ccc(NC(=O)Nc4cc(C(F)(F)F)ccc4F)cc3)c12 | enzyme activity, inhibitor | 20 µM | remaining activity | 60% |
| CCOCCn1cc(C(=O)Nc2ccc(-n3nc(-c4cccnc4)cc3C(F)(F)F)cn2)ccc1=O | cell-free assay, competition with immobilised ligand | 1 µM | remaining binding | 100% |
| COc1cc(Cl)c(C(=O)N[C@@H](CN[C@H]2CC[C@@H](N)CC2)Cc2ccc(C#N)cc2)cc1-c1ccc(CN[C@H](C)c2ccc(C)cc2)o1 | enzyme activity, inhibitor | 1 µM | remaining activity | 106% |
| CS(=O)(=O)Nc1cccc(-c2csc(NC(=O)CSc3nc4nccnc4c(=O)n3CCc3ccccc3)n2)c1 | enzyme activity, inhibitor | 10 µM | inhibition | -1% |
| CN1CC(Oc2cnc(C#N)cc2-c2ccn3nc(NC(=O)C4CC4)cc3c2)C1 | enzyme activity, inhibitor | 1 µM | inhibition | 0% |
